Assay [1] concerns MCF7. The experiment in a line: Antiproliferative activity against estradiol-stimulated human MCF7 cells after 3 days at 10 nM by crystal violet staining. The format is functional, cell-based.
For assay [2], the system named is MCF7. The experiment in a line: Antiproliferative activity against human MCF7 cells after 3 days at 10 nM by crystal violet staining. The format is functional, cell-based.
In assay [3] the test system is MCF7. The experiment in a line: Down regulation of estrogen receptor alpha expression in human MCF7 cells after 24 hrs by Western blot analysis. The format is functional, cell-based. The procedure, abridged: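 MCF-7 breast carcinoma cells exposed to increasing concentrations of each compound for 24 h, with untreated control cultures kept in parallel. Equal amounts of solubilized protein were analysed for ERα by Western blotting. The experiment was done twice.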

In assay [4] the test system is MCF7. The experiment in a line: Down regulation of estrogen receptor alpha expression in human MCF7 cells at 100 nM after 24 hrs by immunofluorescence staining. The format is functional, cell-based. The essentials: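 MCF-7 cells treated 24 h at 100 nM, untreated control; ERα shown by immunofluorescence with HC-20 antiserum, Texas Red labeling.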
The target in assay [5] is T1, Estrogen receptor (Homo sapiens) (UniProt P03372).
T1 sequence (whole entry): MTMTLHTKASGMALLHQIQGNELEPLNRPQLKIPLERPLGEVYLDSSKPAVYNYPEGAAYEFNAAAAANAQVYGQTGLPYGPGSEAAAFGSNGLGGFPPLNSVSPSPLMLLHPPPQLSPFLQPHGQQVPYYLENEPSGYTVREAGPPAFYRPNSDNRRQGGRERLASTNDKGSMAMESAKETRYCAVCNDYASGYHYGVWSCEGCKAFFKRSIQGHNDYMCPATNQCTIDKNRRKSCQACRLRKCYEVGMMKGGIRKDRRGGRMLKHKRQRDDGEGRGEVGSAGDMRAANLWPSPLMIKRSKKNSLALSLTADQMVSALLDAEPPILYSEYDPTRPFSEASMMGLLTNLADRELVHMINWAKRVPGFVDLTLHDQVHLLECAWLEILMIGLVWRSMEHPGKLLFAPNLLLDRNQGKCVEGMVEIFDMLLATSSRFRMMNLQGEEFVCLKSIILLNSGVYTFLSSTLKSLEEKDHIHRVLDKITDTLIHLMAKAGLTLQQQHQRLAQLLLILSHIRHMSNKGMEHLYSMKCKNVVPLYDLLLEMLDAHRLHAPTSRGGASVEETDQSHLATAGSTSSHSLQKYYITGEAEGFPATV
The experiment in a line: Displacement of [3H]estradiol from human recombinant estrogen receptor alpha by radiometric assay relative to estradiol. The essentials: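 Purified recombinant human ERα; competition with [3H]E2 binding at 0 °C; inhibition curves give relative binding affinity (RBA).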
For orientation: Loss of bound radioactivity is the signal in a displacement assay; it reports binding, not function.

The target of assay [6] is T1, Estrogen receptor (Homo sapiens). Description: Antiestrogenic activity at human recombinant estrogen receptor alpha assessed as inhibition of recruitment of LxxLL-containing coactivators after 30 mins by ELISA in presence of estradiol. In general terms: In an ELISA, binding on a coated surface is turned into a signal by an enzyme label.
Assay [7] shares this target. Description: Antiestrogenic activity at human recombinant estrogen receptor alpha assessed as inhibition of recruitment of LxxLL-containing coactivators after 30 mins by ELISA in absence of estradiol.
For assay [8] the target is unchanged. Description: Binding affinity to estrogen receptor alpha in human MCF7 cells assessed as inhibition of [3H]E2 accumulation after 45 mins by whole cell competition binding assay. The format is cell-based. The essentials:
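Intact MCF-7 cells incubated 45 min with [3H]E2 at 1 nM, alone (control) or with competitor at 1 nM to 1 µM; cellular [3H]E2 accumulation measured, with unlabeled E2 as reference.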

Assay [9] deals with MCF7. The experiment in a line: Suppression of estradiol-induced down regulation of estrogen receptor alpha expression in human MCF7 cells at 1 uM after 24 hrs by Western blot analysis. The format is functional, cell-based. The essentials: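 Western blot of ERα in MCF-7 cells after 24 h with compound at 1 µM, alone or with 10 nM E2; equal protein loading; experiment done twice.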
In general terms: In western blotting, separated proteins are transferred to a membrane and probed.

Assay [10] relates to MCF7. The experiment in a line: Suppression of estradiol-induced down regulation of estrogen receptor alpha expression in human MCF7 cells at 1 uM after 24 hrs by immunofluorescence staining. The format is functional, cell-based. The procedure, abridged: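 ERα immunofluorescence (HC-20 antiserum, Texas Red) in MCF-7 cells after 24 h with E2 at 1 nM and/or compound at 1 µM; untreated control included.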

Assay [11] has as its system MCF7. The experiment in a line: Down regulation of estrogen receptor alpha expression in human MCF7 cells after 24 hrs by Western blot analysis in presence of 3,17beta-dihydroxy-11beta-[4,4,5,5,6,6,7,7-octafluoro-9-(4,4,5,5,5-pentafluoropentane-1-sulfinyl)nonyl]estra-1,3,5(10)-triene. The format is functional, cell-based. The procedure, abridged:
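MCF-7 cells exposed 24 h to increasing concentrations, untreated cultures run in parallel; equal amounts of solubilized protein Western blotted for ERα; experiment done twice.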

Active and inactive are the calls of the source. The calls are words filed in the database; no cut-off is given here.

Experimental findings from ChEMBL document CHEMBL1143370, “Effect of fluorination on the pharmacological profile of 11beta isomers of fulvestrant in breast carcinoma cells” (J Med Chem, 2009) are described below.

As to `C[C@]12CC[C@@H]3c4ccc(O)cc4C[C@@H](CCCCCCCCC[S+]([O-])CCCC(F)(F)C(F)(F)F)[C@H]3[C@@H]1CC[C@@H]2O` (stereo partly specified), the result in assay [1], in assay [2], in assay [3] and in assay [4] was Active. Moreover, in assay [5], the relative binding affinity (RBA) stood at 10.
For the compound `C[C@]12C[C@H](CCCCCCCCC[S+]([O-])CCCC(F)(F)C(F)(F)F)[C@@H]3c4ccc(O)cc4CC[C@H]3[C@@H]1CC[C@@H]2O` (stereo partly specified), the result in assay [6], in [7], in assay [8], in assay [1], in [2] and in assay [3] was Active. Besides, the result in assay [4] was Active. In addition, the relative binding affinity (RBA) in [5] worked out at 6.
`C[C@]12C[C@H](CCCC(F)(F)C(F)(F)C(F)(F)C(F)(F)CC[S+]([O-])CCCC(F)(F)C(F)(F)F)[C@@H]3c4ccc(O)cc4CC[C@H]3[C@@H]1CC[C@@H]2O` (stereo partly specified): the outcome in assay [6], in [7], in assay [2], in assay [9] and in [10] was Active. For the same compound, the result in assay [4] and in assay [11] was inactive. Besides, the relative binding affinity (RBA) in assay [5] is 2.
